According to PubChem BioAssay:
Unmarked numbers belong to inactive results. Records with an inconclusive call do not appear. Calls of active or inactive are those of the source.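 The calls were made as follows, unless noted: active = viability at or below 27.92% in each of two runs, the all-compound median minus 4 SD; inconclusive = no clear call, values can overlap the other calls; inactive = the rest.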

Columns and labels:
[1] = OD615 S. cerevisiae growth inhibition, permissive medium, pilot counter-assay, permissive growth control for S. cerevisiae lifespan shortening project (AID 705;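 active = growth inhibition above 25% in both replicates, a cutoff set 3 SD above the mean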); conditions: OD615, 24 h, at 10 µM, stronger effect = higher value
Summary of the method: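 assay system = Saccharomyces cerevisiae strain carrying genetically modified DeaD replicative-lifespan system | technique = absorbance (optical density) at 615 nm | buffer or medium = permissive raffinose/galactose medium | timing = cells pre-grown 4 h, then 24 h compound exposure, 30 °C humidified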

[2] = Restrictive medium S. cerevisiae growth inhibition, OD615, pilot screen of yeast lifespan reduction project, restrictive growth control (AID 706;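 active = growth inhibition above a set limit, 3 SD over mean compound inhibition, in both replicates, cut at about 43% in these data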;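 also: modified DeaD lifespan yeast strain shifted to restrictive glucose medium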); conditions: OD615, 48 h, at 10 µM, stronger effect = higher value
Summary of the method: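 System: modified S. cerevisiae. Buffer or medium: CSMM-D glucose medium. Incubation: 4 h pre-growth plus 48 h compound exposure, 30 °C. Detection: absorbance (optical density) measured at 615 nm.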

[3] = viability gain of MRP-1-high H69AR cells under doxorubicin, pilot screen, MRP-1 activator project, CellTiter-Glo, duplicate (AID 807;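 active = viability increase at or above a cutoff of the median across tested compounds plus 3 SD, cut at about 8.5% in these data, passing the limit was not always enough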;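 also: compound pretreatment 18-22 h then 72 h combined with doxorubicin; 0% = doxorubicin alone and 100% = vehicle without doxorubicin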); conditions: H69AR viability with doxorubicin, CellTiter-Glo luminescence; at 10 µM; stronger effect = higher value
[4] = growth suppression of beta-catenin knockout HCT116, pilot screen, human colon tumor cells (AID 823;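 active = cell viability at or below a set limit in both duplicate runs, the limit being the all-compound median minus 4 SD, cut at about 23% in these data, passing the limit was not always enough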;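 also: 0% = wells killed by 20 µM Hyamine and 100% = untreated DMSO cell wells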); conditions: CellTiter-Glo, 60 h, at 10 µM, stronger effect = lower value
[5] = growth suppression of PTEN-deleted HCT116, pilot screen, cell-based, HCT116 clonal line, CellTiter-Glo (AID 824); conditions: 60 h, at 10 µM, stronger effect = lower value;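 also: 0% = 20 µM Hyamine control and 100% = vehicle cell control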
[6] = inhibitors of the yeast RAM network, pilot screen, dse1pr::URA3 reporter, 5-FOA selection (AID 869;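 active = inhibition over a set limit, the all-compound mean plus 3 SD, in both replicate runs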;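 also: 0% = DMSO wells with no growth and 100% = 10 µM 1-NA-PP1 with full growth; RAM network block rescues cells from 5-FOA so hits raise OD615 growth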); conditions: S. cerevisiae dse1pr::URA3 5-FOA growth, OD615, 2 d; at 10 µM; stronger effect = higher value; strain carries analog-sensitive mutant Cbk1 kinase
[7] = RAM signaling pathway blockade in yeast – S. cerevisiae, Pdr1DBD-CYC8 efflux-inhibited sensitized strain, primary screen (AID 1298;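 active = RAM network inhibition above 8.4% in each of two replicates, 3 SD over the compound average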;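 also: 0% = DMSO untreated cells without growth and 100% = 10 µM 1-NA-PP1 full growth; higher means more yeast growth rescued from 5-FOA killing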); conditions: S. cerevisiae cbk1-as DSE1-URA3 strain, 5-FOA growth OD615, 2 d; at 50 µM; stronger effect = higher value

Structure (SMILES)	growth inhibition [1] [%]	growth inhibition [2] [%]	viability increase [3]	viability [4] [%]	viability [5] [%]	inhibition [6] [%]	RAM network inhibition [7] [%]
CCCOc1ccc(N2C(=O)CC(N3CCC(O)(c4cccc(C(F)(F)F)c4)CC3)C2=O)cc1 (configuration not stated)	1.01	-0.55	2.49%	101	103	2.71	5.62
CCN=C(Nc1ccc2c(c1)OCO2)SC1CC(=O)N(c2ccccc2F)C1=O (configuration not stated)	-4.17	-8.21	-1.9%	97	95.9	3.15	10.8
O=C1NCC2=C1C(c1ccc(Br)cc1)Nc1ccccc1N2 (configuration not stated)	-14.3	-0.565	0.99%	106	96.1	-0.645	-2.69
CC(O)CSc1nc2c(c(=O)n(C)c(=O)n2C)n1CCCc1ccccc1 (configuration not stated)	-7.62	-5.55	0.66%	101	96	1.14	5.17
CN(C)S(=O)(=O)c1ccc(C(=O)Nc2ccc(F)cc2F)cc1	-14.5	0.42	1.08%	95.5	94.4	0.29	2.9
CC1(C)CC(=O)C(=CN2CCN(C(=O)c3ccco3)CC2)C(=O)C1	-20.6	-9.23	0.72%	100	90.3	2.93	3.19
CC(C)c1nnc(NC(=O)c2cccs2)s1	-15	-8.46	0.84%	95.5	86.4	1.23	6.85
CC(NC(=O)c1ccc(Cl)cc1)C(=O)N1CCCCC1 (configuration not stated)	2.3	0.39	0.75%	98	96.9	2.58	5.32
O=C(Nc1c(C(=O)O)oc2ccc(Br)cc12)c1ccccc1	-34	2.99	-3.96%	101	99.5	2.95	-2.35
O=c1c2c3c(sc2nc2n1CCCCC2)CCCCC3	-11.5	-20.9	0.17%	91.3	91.7	1.92	6.27
CCc1ccc(C2CC(c3cccc(Cl)c3)n3nc(N)nc3N2)cc1 (configuration not stated)	-3.09	10.4	-3.92%	71.5	65.6	2.25	9.11
Cc1ccc(C(=O)Nc2ccc3c(c2)CCC3)o1	-3.56	-9.54	-2.44%	77.5	69.8	0.895	-0.68
COc1ccc(C2CC(c3cccc(Cl)c3)n3nc(N)nc3N2)cc1 (configuration not stated)	-3.22	-3.25	-0.53%	99.8	89.9	1.37	2.3
COc1cc(S(=O)(=O)N2CCN(c3ccccc3)CC2)ccc1Cl	-16.9	-14	-3.07%	95.1	95.3	0.17	6.95
O=C1CCCC2=C1C(c1cn(-c3ccccc3)nc1-c1cccs1)c1c([nH]c(=O)[nH]c1=O)N2 (configuration not stated)	-11.2	-27.7	1.36%	106	99.1	0.32	2.19
CCOC(=O)C1=C(N)OC2=C(C(=O)CCC2)C1c1cccs1 (configuration not stated)	-0.655	5.78	0.3%	108	104	0.345	2.67
COC(=O)NCc1ccc(Cl)c(Cl)c1	0.76	-7.57	-1.07%	85.4	88.6	0.09	4.44
CCn1cc(CNC(=O)c2cc(Cl)ccc2OC)c(C)n1	-4.3	-0.555	-0.95%	91	92.2	-0.445	3.38

Structure (SMILES)	growth inhibition [1] [%]	growth inhibition [2] [%]	viability increase [3]	viability [4] [%]	viability [5] [%]	inhibition [6] [%]	RAM network inhibition [7] [%]
CS(=O)(=O)c1ccc(N)cc1	-13.1	-8.62	-2.37%	103	88.9	2.72	1.16
O=C(c1ccccc1)n1nc(-c2ccccc2)nc1NCc1ccco1	-15.5	-17	0.43%	96.7	98.1	2.25	6.58
COc1ccccc1NC(=O)CSc1ncn[nH]1	-3.71	-11	1.06%	98.2	101	-0.045	2.9
COCCOC(=O)c1[nH]c2c(c1C)C(=O)CC(c1cc(OC)ccc1OC)C2 (configuration not stated)	-16.8	-12.3	-6.01%	38.6	34.5	2.09	9.43
Oc1c(C(c2cccs2)N2CCN(c3ccc(F)cc3)CC2)sc2ncnn12 (configuration not stated)	0.78	-6.24	13.4% (active)	105	90.9	0.495	8.63
O=C(Nc1nc2ccc(Cl)cc2s1)c1ccc(Br)o1	-6.29	-6.11	-2.25%	82.3	82.7	2.08	5.17
CCC(C)Sc1nc2c(c(=O)n1C)SC(C)C2 (configuration not stated)	-11.3	7.98	-0.66%	91.6	91.8	2.51	4.01
CC1(C)CC(=O)C=C(NCc2cccnc2)C1	-4.83	-11.8	-1.4%	92.2	94.9	-0.505	1.01
CC(=O)c1ccc(NC(=O)CSc2nnc(Cc3cccn3C)n2-c2ccc(F)cc2)cc1	0.105	12.5	-2.21%	98	94.3	0.005	5.1
NC(=O)C1CCN(CCCNC2CC(=O)N(Cc3ccc(N4CCCC4=O)cc3)C2=O)CC1 (configuration not stated)	-14.8	-4.07	-0.01%	98.7	98.7	1.15	5.68
NC(=O)C1(N2CCCCC2)CCN(C(=O)CCCn2c(=O)[nH]c3ccsc3c2=O)CC1	-6.16	2.1	-1.61%	93.5	91.6	1.89	0.48
Cc1ccc(-c2nnc3n2N=C(c2ccccc2)CS3)cc1	-5.77	6.07	-0.74%	97.7	96.9	3.56	2.25
COc1ccc(NC(=O)CN2C(=O)CC(C)(C)S(=O)(=O)c3ccccc32)cc1	-4.11	2.55	0.92%	104	96.7	1.35	2.45
CSc1nnc(NC(=O)c2cc3ccccc3oc2=O)s1	-6.82	-6.74	-2.29%	93.8	95.5	1.24	4.01
N#CCn1nnc(-c2ccc3c(c2)OCO3)n1	-5.24	3.03	3.41%	98.5	103	0.46	0.16
CCCC(=O)c1ccc(N2CCCCCC2)c(F)c1	-13.2	-2.93	3.64%	85.9	87.3	1.73	1.5
CC1CN(Cc2nc3c(c(=O)n(C)c(=O)n3C)n2Cc2cccc(Cl)c2)CC(C)O1 (configuration not stated)	-4.24	-9	-2.03%	100	90.8	0.74	2.81
O=C(Cn1c(=O)oc2cc(S(=O)(=O)N3CCCCCC3)ccc21)NC1CCCCCCC1	-9.87	-14.8	-7.86%	95.2	88.5	4.98	10.5
